The source of these data is PubChem BioAssay.

The nature of test [1]: Her2 expression decrease, cell viability multiplex – SKBR3 breast tumor cells, AlphaScreen, ATP viability, primary screen (AID 461;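 active means Her2 level under about 52% in both replicate screens, with viability over 70% of control, limit read from the data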;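 on Her2 level: lower value means less Her2 protein in the cells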;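 on viability: percent of carrier control wells set as 100% viability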). To be noted: SKBR3 Her2 protein level, 18-24 h, measured here: SKBR3 viability, ATP luminescence, at 10 µM.
The target of test [2] is Receptor tyrosine-protein kinase erbB-2 (Homo sapiens) (UniProt P04626). The description is as above. To be noted: 18-24 h, at 10 µM, stronger effect = lower value.
Receptor tyrosine-protein kinase erbB-2 (Homo sapiens), sequence (P04626 whole entry, looked up): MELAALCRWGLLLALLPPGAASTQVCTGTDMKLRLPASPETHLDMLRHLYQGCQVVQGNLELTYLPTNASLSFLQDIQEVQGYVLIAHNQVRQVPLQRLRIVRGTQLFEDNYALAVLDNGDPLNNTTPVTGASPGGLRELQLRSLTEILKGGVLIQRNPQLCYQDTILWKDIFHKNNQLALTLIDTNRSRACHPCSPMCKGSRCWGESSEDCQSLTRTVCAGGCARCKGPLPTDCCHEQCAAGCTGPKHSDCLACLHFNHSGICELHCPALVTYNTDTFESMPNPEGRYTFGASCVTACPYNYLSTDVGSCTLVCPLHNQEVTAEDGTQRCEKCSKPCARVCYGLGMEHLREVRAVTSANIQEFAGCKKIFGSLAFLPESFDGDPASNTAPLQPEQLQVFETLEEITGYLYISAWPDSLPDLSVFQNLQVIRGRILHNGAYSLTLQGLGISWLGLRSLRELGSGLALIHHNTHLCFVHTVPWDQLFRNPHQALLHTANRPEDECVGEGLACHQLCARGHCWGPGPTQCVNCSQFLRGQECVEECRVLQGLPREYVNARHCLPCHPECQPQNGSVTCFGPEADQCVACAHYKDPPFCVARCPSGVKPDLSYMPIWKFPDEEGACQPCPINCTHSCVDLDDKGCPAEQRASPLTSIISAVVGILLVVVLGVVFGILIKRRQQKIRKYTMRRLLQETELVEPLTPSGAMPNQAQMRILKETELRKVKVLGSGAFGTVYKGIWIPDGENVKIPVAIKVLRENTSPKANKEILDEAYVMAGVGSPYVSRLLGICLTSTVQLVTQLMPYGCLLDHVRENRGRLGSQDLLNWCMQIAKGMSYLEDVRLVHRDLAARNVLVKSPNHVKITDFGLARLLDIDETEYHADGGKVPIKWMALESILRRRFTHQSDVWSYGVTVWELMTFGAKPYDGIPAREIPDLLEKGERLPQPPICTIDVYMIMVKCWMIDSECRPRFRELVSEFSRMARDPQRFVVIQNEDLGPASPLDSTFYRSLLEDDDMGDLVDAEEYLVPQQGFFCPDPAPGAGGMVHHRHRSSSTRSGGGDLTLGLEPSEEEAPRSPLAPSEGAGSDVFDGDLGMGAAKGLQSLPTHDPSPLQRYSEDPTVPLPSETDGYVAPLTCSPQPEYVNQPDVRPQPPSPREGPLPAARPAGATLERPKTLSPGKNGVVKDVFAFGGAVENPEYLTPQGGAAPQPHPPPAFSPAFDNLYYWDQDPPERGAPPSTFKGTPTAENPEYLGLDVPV
The nature of test [3]: reduced viability of SK-BR-3 breast cancer cells – cell-based, 24 h, human, pilot screen (AID 572;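 active means viability at or below 10% of carrier control in both of two separate runs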;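 further: compound exposure lasted between 18 and 24 h rather than exactly 24 h; 100% = carrier-treated control wells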). To be noted: SK-BR-3 viability, CellTiter-Glo luminescence, at 10 µM, stronger effect = lower value.
The nature of test [4]: HUVEC growth inhibition – cell-based, human, primary screen (AID 575).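 Further: 100% = median of untreated cell wells with 0.1% DMSO on each plate.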 To be noted: HUVEC proliferation, CellTiter-Glo luminescence, 72 h; at 10 µM; stronger effect = lower value. Put shortly: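 Timing: 72 h treatment at 37 °C; material: HUVEC primary cells; technique: CellTiter-Glo luminescence measuring cellular ATP; controls: vehicle and MePR control wells; measure: percent of median DMSO-control luminescence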

Test [5] can be described thus: H69AR cell proliferation blockers – human, duplicate replicates, primary screen (AID 580;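 active means viability at or under a set limit in both replicates, limit being median viability minus 3 SD, cut at about 48% in these data, passing the limit was not always enough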;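 further: 100% = mean luminescence of untreated wells and 0% = no signal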). As to conditions: H69AR lung tumor cells viability, ATP luminescence, 72 h; at 10 µM; stronger effect = lower value.
Test [6] in a line: MRP1 drug-resistance reversers in H69AR cells – cell-based, doxorubicin co-treatment, pilot screen (AID 601;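 active means viability loss from added drug above about 55%, and viability with drug at most 40%, in both replicates, limit read from the data, passing the limit was not always enough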). To be noted: CellTiter-Glo, 72 h, at 10 µM; for differential viability (reversal): stronger effect = higher value.
A short description of test [7]: yeast transport mutant growth inhibition pilot in 384-well plates, post-Golgi transport modulator project (AID 636; in the data active means inhibition above about 31%). To be noted: absorbance 615 nm, about 18 h, stronger effect = higher value.
The nature of test [8]: growth suppression of yeast trafficking mutant, preliminary HTS, modulators of trafficking downstream of Golgi apparatus project, 1536-format plate, OD 615 nm (AID 637; in the data active means inhibition above about 30%). As to conditions: yeast transport mutant growth, absorbance 615 nm, 18 h; stronger effect = higher value.
Where [9] appears, read: H69AR cells + 2 uM doxorubicin, measured here: viability with 2 uM doxorubicin, stronger effect = lower value.
Setting [10] is: H69AR cells, compound alone cytotoxicity.

Activity calls are given as the source filed them.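 How the source made its calls, unless noted: active means viability at or below 30% in both replicate assays; inconclusive means viability at or below 30% in just one of the two assays; inactive means the rest.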

Regarding `COc1ccc(-c2cc(C(F)(F)F)nc(SCC(=O)NCc3ccco3)n2)cc1OC`, the viability is 96.5% in test [1]; 96.5% (inactive) in test [3]; 68.1% (inactive) in test [4]; 55.2% (inactive) in test [5]; 80.9% in test [6] (setting [9]); 55.2% in test [6] (setting [10]). Moreover, the Her2 level in test [2] is 84% (inactive). Further, the differential viability (reversal) in test [6] (H69AR cells + 2 uM doxorubicin) was -25.6% (inactive). Moreover, the inhibition in test [7] was -0.66% (inactive); in test [8], -0.32% (inactive).

Regarding `Cc1cc2c(s1)c1cnn(CC(=O)NCCc3ccccc3)c(=O)c1n2C`, the viability was 120% in test [1]; 120% (inactive) in test [3]; 118% (inactive) in test [4]; 87.1% (inactive) in test [5]; 82% in test [6] (setting [9]); 87.1% in test [6] (setting [10]). Besides, the Her2 level in test [2] was 98.5% (inactive). Besides, the differential viability (reversal) in test [6] (H69AR cells + 2 uM doxorubicin) was 5.06% (inactive). For the same compound, the inhibition in test [7] is -5.81% (inactive); in test [8], -3.5% (inactive).

For the compound `CC(C)=CCCC(C)CN(C)CCc1ccccn1` (stereo not given), the viability in test [1] was 79%; in test [3], 79% (inactive); in test [4], 101% (inactive); in test [5], 98.6% (inactive); in test [6] (setting [9]), 77.3%; in test [6] (setting [10]), 98.6%. Moreover, the Her2 level in test [2] is 97% (inactive). Further, the differential viability (reversal) in test [6] (H69AR cells + 2 uM doxorubicin) is 21.2% (inactive). Further, the figures for the inhibition in test [7] and in test [8] were -5.19% (inactive) and -3.61% (inactive), respectively.

As for `O=C1C(C=NCCCn2ccnc2)=C(O)c2ccccc21`, the viability is 83% in test [1]; 83% (inactive) in test [3]; 105% (inactive) in test [4]; 99.2% (inactive) in test [5]; 82% in test [6] (setting [9]); 99.2% in test [6] (setting [10]). Further, in test [2], the Her2 level was 82.5% (inactive). In test [6] (H69AR cells + 2 uM doxorubicin), the differential viability (reversal) is 17.2% (inactive). The inhibition in test [7] was -5.14% (inactive); in test [8] it was -1.75% (inactive).

With `CC(C)(Oc1ccc(Cl)cc1)C(=O)NC1CCSC1=O` (stereo not given), the viability is 101% in test [1]; 101% (inactive) in test [3]; 90.3% (inactive) in test [4]; 114% (inactive) in test [5]; 94.6% in test [6] (setting [9]); 114% in test [6] (setting [10]). Besides, the Her2 level in test [2] is 104% (inactive). Moreover, the differential viability (reversal) in test [6] (H69AR cells + 2 uM doxorubicin) is 19.5% (inactive). For the same compound, the inhibition in test [7] is 0.27% (inactive); in test [8] it was -9.52% (inactive).

Regarding `Cc1ccc(Oc2ccc(-c3nc(N)nc(N)n3)cc2)cc1`, the viability in test [1] was 112%; in test [3], 112% (inactive); in test [4], 76.6% (inactive); in test [5] it was 108% (inactive); in test [6] (setting [9]) it was 84.8%; in test [6] (setting [10]), 108%. In test [2], the Her2 level was 82% (inactive). The differential viability (reversal) in test [6] (H69AR cells + 2 uM doxorubicin) was 23.1% (inactive). Further, the figures for the inhibition in test [7] and in test [8] were -5.33% (inactive) and 2.1% (inactive), respectively.

On to `O=C(Nn1cnnc1)c1cc2c(s1)CCCC2`, for which the viability in test [1] is 100%; in test [3] it was 100% (inactive); in test [4] it was 80% (inactive); in test [5], 102% (inactive); in test [6] (setting [9]), 104%; in test [6] (setting [10]) it was 102%. Besides, the Her2 level in test [2] was 95.5% (inactive). Further, the differential viability (reversal) in test [6] (H69AR cells + 2 uM doxorubicin) is -2.61% (inactive). The figures for the inhibition in test [7] and in test [8] were -3.42% (inactive) and -4% (inactive), respectively.

Consider `Cc1cccc(N2C(=O)CC(N3CCN(Cc4ccc(Cl)cc4)CC3)C2=O)c1` (stereo not given), for which the viability is 104% in test [1]; 104% (inactive) in test [3]; 94.7% (inactive) in test [4]; 99.2% (inactive) in test [5]; 86.9% in test [6] (setting [9]); 99.2% in test [6] (setting [10]). Moreover, in test [2], the Her2 level is 100% (inactive). In addition, the differential viability (reversal) in test [6] (H69AR cells + 2 uM doxorubicin) is 12.2% (inactive). Also, the figures for the inhibition in test [7] and in test [8] were -3.87% (inactive) and 0.82% (inactive), respectively.

In the case of `c1cnn(-c2cc(N3CCOCC3)ncn2)c1`, the viability is 70% in test [1]; 70% (inactive) in test [3]; 90.2% (inactive) in test [4]; 93% (inactive) in test [5]; 85.5% in test [6] (setting [9]); 93% in test [6] (setting [10]). Further, in test [2], the Her2 level was 117% (inactive). The differential viability (reversal) in test [6] (H69AR cells + 2 uM doxorubicin) was 7.52% (inactive). In addition, the inhibition in test [7] is 4.47% (inactive); in test [8], 21.6% (inactive).

Consider `Cc1noc(C)c1COc1cccc(C(=O)Nc2ccc(C#N)cc2)c1`, for which the viability is 96% in test [1]; 96% (inactive) in test [3]; 68% (inactive) in test [4]; 68.9% (inactive) in test [5]; 79.6% in test [6] (setting [9]); 68.9% in test [6] (setting [10]). Also, the Her2 level in test [2] is 90% (inactive). Moreover, the differential viability (reversal) in test [6] (H69AR cells + 2 uM doxorubicin) was -10.6% (inactive). The inhibition is -2.99% (inactive) in test [7] and -6.67% (inactive) in test [8].

Consider `CCn1nnnc1NCc1cccn1C`, for which the viability in test [1] was 88%; in test [3], 88% (inactive); in test [4], 105% (inactive); in test [5], 95.9% (inactive); in test [6] (setting [9]) it was 92.4%; in test [6] (setting [10]), 95.9%. Further, in test [2], the Her2 level was 83% (inactive). Moreover, the differential viability (reversal) in test [6] (H69AR cells + 2 uM doxorubicin) was 3.54% (inactive). For the same compound, the inhibition was -4.27% (inactive) in test [7] and 2.3% (inactive) in test [8].

In the case of `CCOc1ccc(OCC)c(NC(=O)CN2CCN(C(=O)c3ccco3)CC2)c1`, the viability in test [1] is 75%; in test [3], 75% (inactive); in test [4] it was 82.4% (inactive); in test [5], 68.8% (inactive); in test [6] (setting [9]) it was 30.6%; in test [6] (setting [10]) it was 68.8%. Moreover, the Her2 level in test [2] was 103% (inactive). In addition, the differential viability (reversal) in test [6] (H69AR cells + 2 uM doxorubicin) was 38.1% (inactive). In addition, the values for the inhibition in test [7] and in test [8] were 4.81% (inactive) and -7.3% (inactive), respectively.

In the case of `CCn1c(SCC(N)=O)nc2c1c(=O)n(C)c(=O)n2C`, the viability was 107% in test [1]; 107% (inactive) in test [3]; 90% (inactive) in test [4]; 95.9% (inactive) in test [5]; 91.1% in test [6] (setting [9]); 95.9% in test [6] (setting [10]). Further, the Her2 level in test [2] was 95% (inactive). Besides, in test [6] (H69AR cells + 2 uM doxorubicin), the differential viability (reversal) was 4.83% (inactive). Moreover, the values for the inhibition in test [7] and in test [8] were -2.63% (inactive) and -1.27% (inactive), respectively.

For the compound `COc1ccc2c(c1)CCc1c(C(=O)N3CCCc4ccccc43)noc1-2`, the viability in test [1] is 98%; in test [3], 98% (inactive); in test [4], 80.8% (inactive); in test [5], 81.1% (inactive); in test [6] (setting [9]), 78.1%; in test [6] (setting [10]), 81.1%. In test [2], the Her2 level is 87% (inactive). Also, in test [6] (H69AR cells + 2 uM doxorubicin), the differential viability (reversal) is 3% (inactive). In addition, the inhibition in test [7] is -6.05% (inactive); in test [8], -8.91% (inactive).

On to `COCCOC(=O)c1[nH]c2c(c1C)C(=O)CC(c1ccc(N(C)C)cc1)C2` (stereo not given), for which the viability is 111% in test [1]; 111% (inactive) in test [3]; 91.1% (inactive) in test [4]; 83.5% (inactive) in test [5]; 104% in test [6] (setting [9]); 83.5% in test [6] (setting [10]). The Her2 level in test [2] is 116% (inactive). For the same compound, the differential viability (reversal) in test [6] (H69AR cells + 2 uM doxorubicin) was -20.9% (inactive). The figures for the inhibition in test [7] and in test [8] were -6.16% (inactive) and -5.87% (inactive), respectively.
